Compound activity as filed in PubChem BioAssay.
This excerpt belongs to a sample that is enriched for hits.
STK33 kinase inh: human STK33 kinase inhibition; inhibition, % at 10 µM; Q9BYT3; 320,000 tested, 0.073% active; purified STK33, MBP phosphorylation, ADP-Glo luminescence;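 active = inhibition at or above 25%, using the most active replicate where run in duplicate; inactive = inhibition below 25%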
GSK3B inh: blocks human GSK3beta kinase activity; GST-GSK3beta kinase, ADP-Glo luminescence, 60 min; stronger effect = lower value; activity score (negative = inhibition), % at 10 µM; 300,000 tested, 0.038% active; AID 2097;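 active = more than half of replicate wells score below -50%, meaning over 50% inhibition versus plate controls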
Target sequence (P49841 whole entry, looked up): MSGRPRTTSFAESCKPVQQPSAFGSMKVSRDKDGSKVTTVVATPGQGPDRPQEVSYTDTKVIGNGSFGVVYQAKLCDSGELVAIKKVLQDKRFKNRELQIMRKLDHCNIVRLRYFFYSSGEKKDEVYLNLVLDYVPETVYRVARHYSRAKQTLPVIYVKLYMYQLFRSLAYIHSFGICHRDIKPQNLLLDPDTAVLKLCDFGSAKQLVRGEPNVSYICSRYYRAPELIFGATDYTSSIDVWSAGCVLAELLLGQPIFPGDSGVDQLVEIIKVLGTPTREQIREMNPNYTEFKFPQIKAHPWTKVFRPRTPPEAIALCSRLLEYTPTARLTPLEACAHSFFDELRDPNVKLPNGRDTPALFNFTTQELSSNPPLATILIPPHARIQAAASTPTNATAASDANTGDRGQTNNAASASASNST
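test system = GST-tagged human GSK3beta kinase, cell-free | reagent = 25 µM ATP with peptide substrate | dosing = one dose of 10 µM per compound | schedule = 60 min reaction, RT | detection = luminescent ADP-Glo measurement of ADP formed | control set = DMSO neutral wells and GW8510 at 20 µM as positive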
GSK3A inh: blocks human GSK-3 alpha kinase | P49840 | ADP-Glo luminescence, 60 min | inhibition, % at 10 µM | 320,000 tested, 0.1% active;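 active = more than half of replicates show inhibition above 20%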;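 also: GST-tagged GSK-3 alpha with peptide substrate and 25 µM ATP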
CDK5 p35 inh: blocks human CDK5/p35 kinase activity; Q00535+Q15078; Recombinant CDK5/p35, ADP-Glo luminescence, 60 min; inhibition, % at 10 µM; 330,000 tested, 0.01% active; AID 488839;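 active = highest replicate inhibition of at least 50% and at least 75% of replicates reaching 50%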
DYRK1A inh: blocks rat Dyrk1A kinase activity; Q63470; ADP-Glo luminescence, NFATc1 peptide; inhibition, % at 12.5 µM; 310,000 tested, 0.43% active; AID 504441; in the data active = inhibition above about 50%
ADP-Glo artifact: ADP-Glo luciferase interference, Dyrk1A counter-screen | AC50, µM (titrated, usually from 12 µM) | shares compounds with DYRK1A inh | ADP-Glo luciferase artifact assay, no Dyrk1A, luminescence | 1,300 tested, under 10 active | AID 588348;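 active = fitted half-maximal dose AC50 no more than ten times the top valid tested dose, with luminescence dropping as dose rises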
Each line names hits and unclear results; the compound was inactive in the other large screens (follow-up assays come after a bar, where shown).

c1ccc(-c2nnc3sc(Cc4cccs4)nn23)cc1	DYRK1A inh 58.6 | ADP-Glo artifact inactive
Cc1ccsc1/C=N/Nc1ncnc2nc[nH]c12	DYRK1A inh 53.8 | ADP-Glo artifact inactive
O=C(CN(C1CCCCC1)S(=O)(=O)c1ccc(F)cc1)NCC1CCCO1 (stereo not drawn)	none (no result: STK33 kinase inh, GSK3B inh, GSK3A inh)
C=CCn1c(=NC(=O)CC)n(C)c2ccccc21	none
CC(=O)CCc1ccc(OCC(=O)Nc2cccc(S(=O)(=O)N(C)c3ccccc3)c2)cc1	none (no result: STK33 kinase inh, GSK3B inh, GSK3A inh)
Cc1ccccc1/C=N/Nc1ncnc2nc[nH]c12	GSK3A inh 54.1, DYRK1A inh 62.8 | ADP-Glo artifact inactive
COc1ccc2nc(C)c3c(c2c1)OC(C(C)(Cl)Br)C3 (stereo not drawn)	DYRK1A inh 79 | ADP-Glo artifact inactive
CS(=O)(=O)CCSc1ncccc1C(=O)NCc1cccs1	none (no result: CDK5 p35 inh, DYRK1A inh)
Cc1cc(C(=O)CSc2nn(-c3ccccc3)c(=S)s2)c(C)n1Cc1ccco1	DYRK1A inh 57 | ADP-Glo artifact inactive
COc1ccccc1Nc1nc(NCCO)nc(N)c1[N+](=O)[O-]	GSK3A inh 60 (no result: CDK5 p35 inh, DYRK1A inh)
Cc1ccc2nc(NC(=O)CCCC(=O)O)sc2c1	DYRK1A inh 62 | ADP-Glo artifact inactive
COc1ccccc1Nc1nc(NCCC(C)C)nc(N)c1[N+](=O)[O-]	none (no result: CDK5 p35 inh, DYRK1A inh)
COc1ccc(C(=O)Nc2nc3ccccc3[nH]2)cc1S(=O)(=O)N1CCOCC1	DYRK1A inh 55 | ADP-Glo artifact inactive
CC1=C(C(=O)OCc2ccc3c(c2)OCO3)C(c2ccc(F)cc2)NC(=O)N1 (stereo not drawn)	GSK3A inh 50.9, DYRK1A inh 70.2 | ADP-Glo artifact inactive
Cc1cc(C)c(C)c(OCCCN(C)C)c1	none
Cc1cccc(C)c1OCCOC(=O)c1n[nH]c2ccccc12	DYRK1A inh 60 | ADP-Glo artifact inactive
Cc1nc2ccc3[nH]snc3c2n1	DYRK1A inh 55 | ADP-Glo artifact inactive
O=c1c2ccccc2ncn1CCCCOc1ccc(Br)cc1	none
Clc1ccc2nc(COc3ccccc3)[nH]c2c1	DYRK1A inh 54 | ADP-Glo artifact inactive
Cc1ccc(-c2nn[nH]n2)cc1Cl	DYRK1A inh 53.2 | ADP-Glo artifact inactive
CN(C)C(=O)CSc1ncnc2scc(-c3ccccc3)c12	none
CC1OC(OC2C(CO)OC(OCC3OC(OC(=O)[C@@]45CCC(C)(C)C[C@@H]4C4=CC[C@@H]6[C@@]7(C)CCC(OC8OCC(O)C(O)C8OC8OC(C)C(O)C(O)C8O)[C@@](C)(CO)C7CC[C@@]6(C)[C@]4(C)CC5)C(O)C(O)C3O)C(O)C2O)C(O)C(O)C1O (stereo partly drawn)	none (no result: STK33 kinase inh, GSK3B inh, GSK3A inh)
O=C1c2ccccc2C(=O)c2c(O)c(O)cc(O)c21	none (no result: STK33 kinase inh, GSK3B inh, GSK3A inh)
COc1ccc(C(=O)N(Cc2nc(-c3ccc(C)cc3)no2)C(C)C)cc1OC	DYRK1A inh 61 | ADP-Glo artifact inactive
CSc1ncc2[nH]c(C(O)c3ccccc3)nc2n1 (stereo not drawn)	none (no result: STK33 kinase inh, GSK3B inh, GSK3A inh)
CC(C)[C@H](NC(=O)[C@@H]1Cc2ccccc2CN1C(=O)OC(C)(C)C)C(=O)NCC1CCC(C(=O)O)CC1 (stereo partly drawn)	none
O=C(O)c1ccc(/C=N/Nc2cccc(C(F)(F)F)c2)cc1	none (no result: GSK3B inh, GSK3A inh)
COc1ccccc1-c1sc2ccccc2c1C#Cc1ccc(N(C)C)cc1	DYRK1A inh 51 (no result: GSK3B inh) | ADP-Glo artifact inactive
Clc1cccc(Cc2nn[nH]n2)c1	DYRK1A inh 59 | ADP-Glo artifact inactive
CN(C(=O)c1ccc2c(c1)OCCO2)c1c(N)n(Cc2ccccc2)c(=O)[nH]c1=O	none
COc1ccc(NC(=O)/C(C#N)=C\c2ccc(-c3cccc(C(=O)O)c3C)o2)cc1	DYRK1A inh 77.7 | ADP-Glo artifact inactive
CN1CCc2cc3c(c4c2[C@H]1[C@H](O)c1ccccc1-4)OCO3	DYRK1A inh 82.3 | ADP-Glo artifact inactive
Cc1sc2ncnc(N/N=C/c3cccc(O)c3)c2c1C	STK33 kinase inh 28 (no result: CDK5 p35 inh)
Fc1ccccc1NC(=S)Nc1cccc2cnccc12	DYRK1A inh 65 | ADP-Glo artifact inactive
Cc1[nH]nc2c1C(c1cccs1)C1=C(CCCC1=O)N2 (stereo not drawn)	GSK3B inh -50, GSK3A inh 70
CC(C)c1ccc(/C=C/C(=O)Nc2nc3ccc([N+](=O)[O-])cc3s2)cc1	none
COc1ccccc1-c1sc2ccccc2c1-c1ccc(O)cc1	none (no result: GSK3B inh)
Cc1occc1C(=O)/C(C#N)=C/c1ccc(O)c(Br)c1	DYRK1A inh 67 | ADP-Glo artifact inactive
COc1cccc(CNC(=O)C(C(=O)NCc2cccc(OC)c2)c2ncc(C(F)(F)F)cc2Cl)c1	none
COc1ccnc(-n2cccc2C#N)c1C#N	none
COc1cccc(NC(=O)c2ccncc2)c1	none
COc1cccc(CN2C[C@]34C=C[C@@H](C[C@@H]3S2(=O)=O)O4)c1	none
Cc1ccc2nc(C)cc(Cl)c2c1	none (no result: GSK3A inh)
O=C(Nc1ccc2ccccc2n1)c1ccccc1	DYRK1A inh 51.1 | ADP-Glo artifact inactive
O=C(O)COc1ccc(/C=C/c2nc3ccc([N+](=O)[O-])cc3s2)cc1	DYRK1A inh 87 | ADP-Glo artifact inactive
Cc1[nH]nc2c1C(c1cccs1)C1=C(CC(C)(C)CC1=O)N2 (stereo not drawn)	GSK3B inh -82, GSK3A inh 99 (no result: DYRK1A inh)
CC(C)On1c(SCC(=O)N(C)C)nc2ccccc2c1=O	none (no result: CDK5 p35 inh, DYRK1A inh)
COc1ccc(CCC(=O)Nc2ccc3c(c2)OCO3)cc1OC	none
Cc1ccc(NC(=S)Nc2ccc3cn[nH]c3c2)c(C)c1	STK33 kinase inh 32, DYRK1A inh 71
COc1cccc(Cn2nnc(C(=O)NCCc3ccc(Cl)cc3)c2N)c1	DYRK1A inh 56 | ADP-Glo artifact inactive
N#C/C(=C1\C(=O)Nc2c(Cl)cc(Cl)cc21)c1nnc2n1CCCCC2	none
CCCCC[C@H](O)/C=C/C1C(=O)C=C[C@H]1C/C=C\CCCC(=O)OC (stereo partly drawn)	none (no result: STK33 kinase inh, GSK3B inh, GSK3A inh, DYRK1A inh)
N#Cc1c2ccc(O)cc2n2ccccc12	STK33 kinase inh 31.9, DYRK1A inh 86.8 | ADP-Glo artifact inactive
Cc1ccc(NC(=O)Cn2cnc3c(NCc4ccccc4)ncnc32)cc1C	none (no result: STK33 kinase inh, GSK3B inh, GSK3A inh, DYRK1A inh)
CCOC(=O)c1ccccc1NC(=O)CN(c1ccc(OCC)cc1)S(C)(=O)=O	none (no result: STK33 kinase inh, GSK3A inh)
O=C(Nc1ccc(Cl)c(Cl)c1)Nc1nccs1	none
